Laboratory results from ChEMBL document CHEMBL4138242, “Synthesis and antibacterial evaluation of novel cationic chalcone derivatives possessing broad spectrum antibacterial activity” (Eur J Med Chem, 2018).

Assays:
[1] = test system: Escherichia coli; experiment: Ratio of MIC for Escherichia coli ATCC 25922 after 20 passages to MIC for Escherichia coli ATCC 25922 before 20 passages; assay type: functional, organism-based
Method in brief: (§1)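 The MIC was first measured by broth microdilution. Cells grown at MIC/2 were then carried into a fresh MIC assay after each 24 h, repeated over 20 serial passages. Norfloxacin (S. aureus) and colistin (E. coli) served as control antibiotics. Resistance was defined as a >4-fold rise over the original MIC.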

[2] = test system: Staphylococcus aureus; experiment: Ratio of MIC for Staphylococcus aureus ATCC 29213 after 20 passages to MIC for Staphylococcus aureus ATCC 29213 before 20 passages; assay type: functional; method in brief: as §1

COLISTIN
Ratio [1]: 32

CCn1cc(C(=O)O)c(=O)c2cc(F)c(N3CCNCC3)cc21 [NORFLOXACIN]
Ratio [2]: 256
